# Assay outcomes as filed in PubChem.
# TRPC4 block: inhibitors of mouse TRPC4 channel, primary screen, Fluo4 calcium, HEK293 TRPC4beta/mu-opioid cells. B-score at 10 µM. 0.39% of 300,000 active. Short transient receptor potential channel 4 (Mus musculus), Q9QUQ5. DAMGO-evoked Fluo4 calcium flux; stronger effect = lower value;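 active means B-score over 3 SD under the library average, no early fluorescence shift, positive overall ratio signal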
#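 Material: HEK293 cells with stable TRPC4beta plus mu-opioid receptor expression / Probe or stimulus: DAMGO in two steps, submaximal then maximal / Compound: single concentration per test compound / Technique: kinetic Fluo4 fluorescence imaging of calcium influx / Read-out: per-well B score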
# TRPC4 agonist: activators of mouse TRPC4 channel, primary screen, Fluo4 calcium, HEK293 TRPC4beta/mu-opioid cells; Short transient receptor potential channel 4 (Mus musculus), Q9QUQ5; Fluo4 calcium fluorescence; stronger effect = higher value; B-score at 10 µM; 0.49% of 310,000 active; AID 2237, 2010;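 active means B-score above 5 SD of library B-scores, and initial fluorescence ratio not above library mean plus 5 SD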;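 further: positive B-score marks a calcium rise read as TRPC4 activation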
#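 Technique: kinetic Fluo4 calcium fluorescence; Test system: TRPC4beta and mu-opioid receptor HEK293 stable cells; Measure: B-scored integrated calcium fluorescence ratio; Benchmarks: low control buffer alone, high control maximal DAMGO; Schedule: 45 min room-temperature Fluo4 loading, 110 s read.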
# TRPC6 inh: mouse TRPC6 channel inhibitors, primary screen, cell-based, HEK293, membrane potential dye. Short transient receptor potential channel 6 (Mus musculus), Q61143. ACh-evoked depolarization; stronger effect = lower value. B-score at 10 µM. 1.1% of 310,000 active;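 active means B-score under library mean minus 3 SD, initial fluorescence not abnormally high, positive integrated signal ratio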;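 further: B-score derived from integrated fluorescence ratio over the kinetic read; more negative B-score means stronger inhibition of depolarization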
# TRPC4 potent: positive allosteric modulators of TRPC4, primary screen, cell-based, mouse TRPC4beta, HEK293 mu-opioid, Fluo-4 calcium | Short transient receptor potential channel 4 (Mus musculus), Q9QUQ5 | DAMGO EC20, Fluo-4 Ca2+ flux; stronger effect = higher value | B-score at 10 µM | 0.42% of 310,000 active | AID 2227, 2009;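 active means B-score of calcium response area above 5 SD of library B-scores, with initial fluorescence ratio within 5 SD of library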;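 further: B-score of integrated fluorescence ratio over time as area under calcium response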
# TRPC6 activator: mouse TRPC6 channel activators, primary screen, cell-based, HEK293, membrane potential dye; Short transient receptor potential channel 6 (Mus musculus), Q61143; HEK293-TRPC6 membrane potential dye fluorescence; stronger effect = higher value; B-score at 10 µM; 0.13% of 310,000 active; AID 2550, 2010;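 active means B-score of the integrated fluorescence ratio above library mean plus 3 SD, and starting fluorescence ratio within library mean plus 5 SD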;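 further: higher score means more depolarization so channel activation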
# TRPC4 spec 2: mouse TRPC4 off-target activity of TRPC6 inhibitors, second screen | shares compounds with TRPC6 inh | HEK293 TRPC4/MOR, membrane potential dye fluorescence; channel activated by saturating DAMGO dose | inhibition, % at 10 µM | 42% of 920 active | AID 2776;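 active means compounds whose fluorescence signal differed from control wells by over 3 SD, either direction, in both duplicate plates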
# TRPC4 spec: mouse TRPC4 modulation by TRPC6 hits, confirmation, selectivity assay for TRPC6 inhibitor project, cell-based, HEK293 TRPC4/mu-opioid, membrane potential dye | 61% of 920 active | shares compounds with TRPC6 inh | activity change, negative = inhibition, % at 10 µM | membrane potential fluorescence;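 active means rise or fall in signal beyond 3 SD of buffer-only wells in both replicate plates, either sign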;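 further: integrated kinetic ratio of fluorescence range over baseline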
# HEK293 MPD ctr 2-1: nonspecific membrane potential effects, parental HEK293, confirmation, counter-screen for TRPC6 inhibitor project, cell-based, second counter screen. shares compounds with TRPC6 inh. parental HEK293 membrane potential dye fluorescence; maximal acetylcholine challenge after compound addition. signal change vs control, % at 10 µM. 31% of 920 active;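 active means membrane potential signal moving either way by over 3 SD of the maximum-effect control, in both duplicate plates, meaning non-specific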
# HEK293 MPD ctr-1: membrane potential modulation in parental HEK293, confirmation, counter-screen for TRPC6 inhibitor project, cell-based | shares compounds with TRPC6 inh | parental HEK293 membrane potential dye fluorescence | membrane potential signal change, % at 10 µM | 60% of 920 active;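 active means membrane potential signal shifting up or down by more than 3 SD of buffer-only wells, on both duplicate plates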
# HEK293 MPD ctr-2: parental HEK293 membrane potential modulation, confirmation, counter-screen for TRPC6 modulator project, cell-based; shares compounds with TRPC6 inh; membrane potential dye fluorescence; membrane potential signal change, % at 10 µM; 51% of 2,400 active; AID 488924, 2010;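 active means membrane potential signal moves up or down beyond 5 SD from buffer-only wells, on both duplicate plates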
# HEK293 MPD ctr 2-2: parental HEK293 nonspecific activity of TRPC6 modulators, second screen | inhibition, % at 10 µM | shares compounds with TRPC6 inh | membrane potential dye fluorescence; after compound, maximal acetylcholine stimulation | 14% of 2,400 active;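 active means membrane potential signal drops by more than 5 SD from the mean control signal, in both duplicate plates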;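 further: plate controls were acetylcholine ECmax control wells for no effect and buffer only wells for full effect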
# TRPC4/MOR mod: TRPC4 modulation by TRPC6 hit compounds, confirmation, selectivity assay for TRPC6 modulator project, cell-based, HEK293 TRPC4/mu-opioid, membrane potential dye, mouse; 69% of 2,400 active; percent change from control (negative = decrease, positive = increase), % at 10 µM; shares compounds with TRPC6 inh; membrane potential fluorescence;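 active means membrane potential signal moved up or down beyond 5 SD of buffer control wells, in both duplicate plates, actives on both sides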;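 further: plate controls were assay buffer wells for no effect and DAMGO maximal-effect wells for full effect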
# TRPC4 ctr inh 2: mouse TRPC4 off-target activity of TRPC6 modulators, second screen; shares compounds with TRPC6 inh; HEK293 TRPC4/mu-opioid, membrane potential dye fluorescence; stimulated with maximal-effect DAMGO; inhibition, % at 10 µM; 55% of 2,400 active;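 active means drop in membrane potential signal beyond 5 SD of the control wells in both duplicate plates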;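 further: TRPC4 counter screen for TRPC6 hits run under conditions tuned for TRPC6 not TRPC4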
# TRPC6 block conf: mouse TRPC6 channel inhibitors, confirmation, HEK293 cells, membrane potential dye, duplicate; shares compounds with TRPC6 inh; inhibition, % at 10 µM; AID 488960, 2010; 43% of 3,300 active; ACh-evoked depolarization;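 active means fluorescence ratio falls more than 5 SD below the full-stimulation control mean, in both duplicate runs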;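 further: integrated fluorescence ratio of peak minus minimum over baseline after agonist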
# TRPC6 act confirm: mouse TRPC6 channel activators, confirmation, HEK293 cells, membrane potential dye, duplicate; shares compounds with TRPC6 inh; HEK293-TRPC6 membrane potential dye fluorescence, FDSS; activation, % at 10 µM; 11% of 2,800 active;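 active means ratio signal rise beyond 5 SD above unstimulated control wells' mean, seen in both duplicate runs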;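 further: plate controls were buffer EC0 wells for no effect and acetylcholine ECmax response for full effect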
# * = called active by the depositor; i = inactive; nt = not tested or not shown. Most compounds without a hit are left out; they make up all but 2.3% or so of the library.
SMILES,TRPC4 block,TRPC4 agonist,TRPC6 inh,TRPC4 potent,TRPC6 activator,HEK293 MPD ctr-2,HEK293 MPD ctr 2-2,TRPC4/MOR mod,TRPC4 ctr inh 2,TRPC6 block conf,TRPC6 act confirm,others
NS(=O)(=O)c1ccc(CCNCc2cc(Br)ccc2OCc2ccccc2F)cc1,i,i,-5.68*,i,i,i,i,i,88.0%*,56.0%*,i,
O=C(O)COc1ccc(/C=C/c2nc3ccc([N+](=O)[O-])cc3s2)cc1,i,i,-8.5*,i,i,nt,nt,nt,nt,i,i,TRPC4 spec 2=i;TRPC4 spec=-30.2%*;HEK293 MPD ctr 2-1=i;HEK293 MPD ctr-1=-426.0%*
Cc1c(Cl)ccc2sc(NC(=O)c3ccco3)nc12,i,i,i,i,i,nt,nt,nt,nt,nt,nt,
Cc1ccccc1S(=O)(=O)N1CCN(C)CC1,i,i,i,i,i,nt,nt,nt,nt,nt,nt,
O=C(CN1C(=O)C2C3CCC(C3)C2C1=O)OCC(=O)c1ccccc1 (stereo not given),i,i,i,i,i,nt,nt,nt,nt,nt,nt,
COCCCNc1cc(C)nc2ccccc12,-6*,i,-7.39*,i,i,-264.5%*,i,-49.5%*,63.0%*,i,i,
CC[n+]1c(/C=C/c2ccc(OC(C)=O)c(OC)c2)ccc2ccccc21,i,i,-7.59*,i,i,-264.0%*,124.0%*,-45.0%*,70.0%*,77.0%*,i,
CSCCC(NS(=O)(=O)c1ccc2c(c1)oc(=O)n2C)C(=O)NC1CCCCC1 (stereo not given),i,i,i,i,i,nt,nt,nt,nt,nt,nt,
Cc1ccc(NC(=O)C2C3C=CC4(O3)C2C(=O)N(CCCN2CCCC2)C4C(=O)NC2CCCCC2)cc1Cl (stereo not given),i,i,i,i,i,nt,nt,nt,nt,nt,nt,
CCN(CC)S(=O)(=O)c1cccc(C(=O)Nc2cccc(C)c2)c1,i,i,-5.11*,i,i,i,i,8.0%*,i,i,i,
CC(C)(C)NCc1cc(Cl)ccc1OCc1cccs1,i,i,-8.04*,i,i,nt,nt,nt,nt,108.3%*,nt,TRPC4 spec 2=40.0%*;TRPC4 spec=57.8%*;HEK293 MPD ctr 2-1=30.5%*;HEK293 MPD ctr-1=32.4%*
O=c1[nH][nH]cc1C=NCc1cccc(C(F)(F)F)c1,i,i,i,i,i,nt,nt,nt,nt,nt,nt,
Cc1ccc(C)c(N2CCN(C(=O)CCCOc3cc(=O)n(C)c4ccccc34)CC2)c1,i,i,-6.23*,i,i,139.0%*,i,30.5%*,i,55.0%*,nt,
Cc1cc(=O)[nH]c(-c2ccc(C(F)(F)F)cc2)n1,i,i,i,i,i,nt,nt,nt,nt,nt,nt,
CSc1ccc(CNC(=O)Cn2nc(C)c3c(C)n(-c4ccc(C)cc4)nc3c2=O)cc1,i,i,i,i,i,nt,nt,nt,nt,nt,nt,
CCN(CC)S(=O)(=O)c1ccc(N2CCCCC2)c(NC(=O)c2ccncc2)c1,i,i,-6.61*,i,i,nt,nt,nt,nt,i,nt,TRPC4 spec 2=i;TRPC4 spec=10.0%*;HEK293 MPD ctr 2-1=i;HEK293 MPD ctr-1=6.7%*
CC(C)(C)CNc1cc(N2CCCC2)ccc1[N+](=O)[O-],i,i,i,i,i,nt,nt,nt,nt,nt,nt,
CCOC(=O)CN1C(=O)C(=O)N(Cc2cccc(C)c2)C1=O,i,i,i,i,i,nt,nt,nt,nt,nt,nt,
COc1cccc(N2CCN(C3CCCC(C)C3)CC2)c1 (stereo not given),i,i,-5.82*,i,i,184.0%*,i,38.5%*,48.0%*,i,nt,
CSc1nc(N)c2c3c(sc2n1)CN(C)CC3,i,i,-7.04*,i,i,-123.5%*,i,-25.0%*,i,i,i,
Cc1ccc(Nc2nc(N)c3ccccc3n2)cc1Cl,i,i,-6.5*,i,i,-127.5%*,83.0%*,-35.0%*,79.0%*,75.0%*,i,
COc1ccc(-c2cc(N3CCCC3)n3ncnc3n2)cc1,i,i,-6.52*,i,i,134.5%*,i,26.0%*,i,i,nt,
CCn1c(SCC(=O)Nc2nncs2)nnc1C(C)NC(=O)c1ccccc1Br (stereo not given),i,i,i,i,i,nt,nt,nt,nt,nt,nt,
CC[n+]1c(C)sc2c3ccsc3ccc21,i,i,-6.33*,i,i,-184.5%*,i,-32.5%*,i,i,i,
COC(=O)c1ccc(NC(=O)C2CCCN(S(C)(=O)=O)C2)cc1 (stereo not given),i,i,i,i,i,nt,nt,nt,nt,nt,nt,
